# Yeast growth inh: chemicals that inhibit yeast BB579 growth in restrictive medium (lifespan-shortening candidates). S. cerevisiae BB579 growth, OD615, 48 h. inhibition, % at 10 µM. actives 0.51% (n = 140,000);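 active means inhibition above a set limit, 3 SD over the mean compound inhibition, cut at about 44% in these data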
#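 System: Saccharomyces cerevisiae DeaD strain BB579, replicative lifespan model yeast. Buffer or medium: restrictive glucose-based CSMM-D medium. Doses: one dose, 10 µM compound with 0.25% DMSO. Timing: 4 h preincubation and 48 h exposure at 30 °C. Detection: turbidity as optical density at 615 nm. Benchmarks: amphotericin B 10 µg/mL, positive.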
# sdo1 growth: sdo1-depleted yeast growth rescue; z-score at 10 µM; actives 0.21% (n = 140,000); S. cerevisiae sdo1-depleted JHY4D growth rescue, OD600 30 h; hits give high values; pdr5 snq2 efflux-pump mutant strain;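 active means z-score above 3 at both the 24 hr and the 30 hr optical density reads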;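 further: z-score against mean and SD of all compound wells on the same plate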
# RAM network inh: inhibitors of the yeast RAM network; S. cerevisiae dse1pr::URA3 reporter, 5-FOA growth OD615, 2 d; analog-sensitive cbk1-as2 kinase mutant strain; inhibition, % at 50 µM; actives 1.8% (n = 190,000);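 active means inhibition above a set limit, 3 SD over mean compound inhibition, cut at about 8.4% in these data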;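 further: 0% = DMSO-only wells with no growth and 100% = 10 µM 1-NA-PP1 full growth; inhibition rescues growth on 5-FOA so higher OD means more RAM inhibition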
# Yeast lifespan up: extends the lifespan of yeast | S. cerevisiae growth with nicotinamide, OD615; deaD strain in restrictive glucose medium | inhibition of the nicotinamide effect, % at 10 µM | actives 0.68% (n = 130,000);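 active means inhibition above a set limit, placed 3 SD over the median of all compounds, cut at about 26% in these data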;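 further: 0% = nicotinamide-treated wells and 100% = cells grown without nicotinamide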
#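 Measured by: optical density (absorbance) at 615 nm; System: modified budding yeast, DeaD strain; Medium: restrictive CSMM-D dextrose medium; Timing: 4 h preincubation then 48 h treatment at 30 °C.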
# RAM 5-FOA: restores 5-FOA growth of efflux-deficient yeast | S. cerevisiae efflux-deficient reporter strain, 5-FOA growth OD615, 2 days | AID 1305 | shares compounds with RAM network inh | max inhibition, % | 1,200 tested, under 10 active; call rule not given here;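 further: plate controls were vehicle for no effect and reference inhibitor for full effect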
# * marks the source's active call; other numbers are inactive results; . = no result shown; [ ] = another dose, or the depositor's remark. Only some compounds are listed: those with a hit (about 2.7% of all), similar ones and a draw of the others.
SMILES,Yeast growth inh,sdo1 growth,RAM network inh,Yeast lifespan up,RAM 5-FOA
CN(C)c1ccc(N=Nc2ccccc2C(=O)OCC(=O)Nc2ccccc2C(F)(F)F)cc1,-24.4,-0.55,20.5*,28.8*,4.6
COc1ccc(CNC(=O)C(c2ccco2)N(Cc2cccs2)C(=O)Cc2cccs2)cc1 (stereo not given),-86.1,-1.83,4.9,0.6,.
O=S(=O)(Nc1ccc(N=Nc2ccc(O)c3ccccc23)cc1)c1ccccc1,-41.5,-0.82,13.5*,2.4,2.7
O=C(CN1C(=O)CCC1=O)Nc1ccc(Cc2ccc(NC(=O)CN3C(=O)CCC3=O)cc2)cc1,.,.,-0.2,.,.
Cc1ccc(S(=O)(=O)N2CCC(=O)N(C(COCc3ccc(Cl)c(Cl)c3)Cc3ccccc3)CC2)cc1 (stereo not given),-36.9,-0.09,11.5*,6.9,3.2
O=C(COc1ccc(Cl)cc1)NCc1ccncc1,.,.,-0.1,.,.
COc1ccc(/C=C/C(=O)c2ccc(OC)cc2OC)c(OC)c1,.,.,13.7*,.,2.0
CCCCOC(=O)c1ccc(NC(=S)NC(=O)c2c(Cl)cnn2C)cc1,-43.7,-0.05,15.6*,-8.6,1.4
CCN(CC)c1ccc(NC(=S)NC(=O)c2cccs2)cc1,.,.,0.3,.,.
O=C(CSCc1ccccc1)Nc1cccc(C(=O)Nc2ccccc2C(=O)O)c1,8.3,-0.2,13.4*,-20.6,1.9
O=C(NC1CC1)C1=C[C@H](c2csc3ccccc23)C[C@H](OCCCCO)O1,.,.,1.1,.,.
CCCOc1ccc(/C=C/C(=O)Nc2ccc([N+](=O)[O-])cc2)cc1,-34.4,-1.37,13.3*,-3.4,2.7
CCCCNC(=O)/C=C/c1ccc(S(=O)(=O)Nc2ccc(OC)cc2)cc1,.,.,2.6,.,.
O=C1CCC(/C=C/c2ccccc2)=NN1Cc1ccccc1,.,.,0.4,.,.
Cc1ccc(C)c(N2CCN(C(=O)c3ccc(Cn4c(=S)[nH]c5ccc(N6CCOCC6)cc5c4=O)cc3)CC2)c1,.,.,12.6*,.,3.3
COc1ccc(C(=O)NCc2ccc3c(c2)cc(C)n3C)cc1OC,.,.,3.6,.,.
CC(C)C(NC(=O)c1ccc(F)cc1)C(=O)OCC(=O)N1CC(=O)Nc2ccccc21 (stereo not given),-15.8,-0.58,0.4,-3.7,.
O=C(CSCc1ccc(Cl)cc1)Nc1cccc(C(=O)Nc2ccccc2C(=O)O)c1,-43.3,1.12,13.7*,-15.1,0.9
CC(C)Oc1ccccc1OCCCCn1cnc2ccccc2c1=O,.,.,13.8*,.,2.2
CCCc1nn(C)c(C(=O)Nc2ccc(Cl)cc2)c1Cl,-7.4,-0.82,2.7,0.0,.
N#Cc1nc(Cc2ccccc2)oc1N1CCC(Cc2ccccc2)CC1,-38.3,-0.08,12.8*,0.9,7.0
COCCn1c(SCC(=O)N2CCc3ccccc3C2)nc2cc(Cl)ccc2c1=O,22.9,-1.7,0.8,-1.4,.
Cc1cc2c(C)ccc(C)c2nc1SCC(=O)c1cccs1,-41.9,-0.96,13.5*,-12.9,1.5
CC(=O)N1N=C(c2ccccc2)OC12CCCC2,.,.,-0.5,.,.
CC(C)Cn1c(=O)c(C(=O)Nc2ccccc2S(N)(=O)=O)c(O)c2ccccc21,-29.3,-2.35,0.4,3.2,.
SMILES,Yeast growth inh,sdo1 growth,RAM network inh,Yeast lifespan up,RAM 5-FOA
Cc1ccc(NC2=Nc3ccccc3N3C2=Nc2c(c(C)nn2-c2ccccc2)C3c2ccc(O)c(O)c2)cc1 (stereo not given),-34.4,-1.11,11.4*,-11.6,9.9
CCOc1ccccc1NC(=O)C(OC(=O)c1ccc(CC)cc1)c1ccccc1 (stereo not given),-54.8,-0.04,14.7*,9.4,4.2
O=C(Nc1ccccc1Cc1ccccc1)c1oc2ccccc2c1COc1ccccc1,-64.6,2.23,11.8*,9.2,3.8
COc1ccc([N+](=O)[O-])cc1/C=N/Nc1nn[nH]n1,.,.,1.5,.,.
Cn1c(=O)c(/C=C/c2ccc(F)cc2)nc2ccccc21,.,.,14.3*,.,4.6
COc1ccc(CNc2oc(Cc3cccc4ccccc34)nc2C#N)cc1,-25.6,-0.1,12.6*,-1.4,2.9
O=C1c2ccccc2C(=O)N1CCCCN(C(=O)c1ccc(Cl)s1)c1ccc(Cl)cc1,-34.2,-0.33,11.5*,13.4,3.6
COc1cccc(/C=C/C(=O)OCC(=O)Nc2ccccc2Sc2ccccc2)c1,-17.4,0.76,24.1*,0.6,5.6
COc1ccc(C(=O)COC(=O)C(CCSC)NS(=O)(=O)c2ccc(Cl)cc2)cc1 (stereo not given),-18.3,-0.9,15.3*,19.8,1.2
C=CCSC(=S)NC1CCS(=O)(=O)C1 (stereo not given),-18.6,-0.73,-0.3,12.9,.
COc1ccc(Cc2nc(-c3ccc(-n4cccc4)cc3)no2)cc1OC,-8.4,-1.93,12.0*,-1.8,4.6
Oc1ccc(CN2CCN(Cc3ccccc3)CC2)c2cccnc12,-19.8,0.18[11.4 µM],2.7,-16.5,.
Cc1cccc(NC2=Nc3ccccc3N3C2=Nc2c(c(C)nn2-c2ccccc2)C3c2ccc(O)c(O)c2)c1 (stereo not given),7.2,1.44,11.6*,-8.0,9.2
CCCCNS(=O)(=O)c1ccc(NS(=O)(=O)c2c(C)cc(C)cc2C)cc1,-50.1,0.24,11.8*,-4.8,1.1
C=C(C)Cn1c(C)cc(C)c(S(=O)(=O)c2ccc(C)cc2)c1=O,.,.,0.6,.,.
CCOc1ccccc1N=C1SC(CC(=O)Nc2ccc(OC)cc2OC)C(=O)N1CCC1=CCCCC1 (stereo not given),-10.8,1.25,2.6,-3.9,.
C=CCOC(=O)/C(=C/c1cccc2ccccc12)NC(=O)c1ccccc1,-44.7,-0.88,41.8*,9.4,2.0
O=C(c1cc2ccc([N+](=O)[O-])cc2oc1=O)N1CCOCC1,.,.,-0.6,.,.
O=C(/C=C/c1cccc([N+](=O)[O-])c1)NCCSCc1cccc(Cl)c1,-31.2,-2.09,11.5*,-1.6,2.0
CCOC(=O)C1=C(O)/C(=C/c2cc(OC)c(O)c(OC)c2)SC1=Nc1ccc(OC)cc1,-14.9,0.75,16.5*,3.5,9.9
Cc1ccc(Nc2nnc(SCC(=O)NC(Cc3c[nH]c4ccccc34)C(=O)O)s2)cc1 (stereo not given),.,.,0.3,.,.
O=c1[nH]cnc(O)c1C(c1ccc2c(c1)OCO2)c1c(O)nc[nH]c1=O,.,.,0.4,.,.
COc1ccc(-c2nc3ncnn3cc2C)cc1F,.,.,2.6,.,.
N#Cc1ccc(C23CC4CC(CC(C4)C2)C3)[nH]c1=O,-22.2,-0.26,0.7,5.9,.
CN(C(=O)COC(=O)c1sc2ccccc2c1Cl)C1CCCCC1,-10.5,-0.64,13.7*,6.5,2.6
CCC(Oc1ccc2c(=O)c(-c3ccccc3OC)coc2c1)C(=O)OCc1ccccc1 (stereo not given),-28.6,0.45,22.2*,3.6,2.4
